The source of these data is ChEMBL document CHEMBL3045710, “Antifungal activity of 4'-(2,6,6-Trimethyl-2-cyclohexen-1-yl)-3'-butene-2'-ketoxime N-O-alkyl ethers” (2010).

One experiment relates to Athelia rolfsii. As to the kind of experiment: Antifungal activity against Athelia rolfsii assessed as growth inhibition at 28 degC. Particulars: Agroathelia rolfsii; read-out: ED50 (the source's name). Type of experiment: functional. In outline: (§1)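 Poisoned food technique on PDA: compound in acetone added to medium at 1000, 500, 250, 125, 100, 50, 25 and 10 μg/mL (final in medium). Acetone 1 mL serves as the control. A 5 mm mycelial disk from a 2-week-old colony is placed centrally. Plates are incubated at 28 °C until control growth is nearly complete. Colony diameter is measured and %inhibition = (C−T)/C×100, four replicates. ED50 is obtained by probit analysis of Abbott-corrected inhibition.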

For experiment [1], the system named is Macrophomina phaseolina. Put plainly: Antifungal activity against Rhizoctonia bataticola assessed as growth inhibition at 28 degC. Type of experiment: functional. The settings on record: read-out: ED50 (the source's name). The gist of the method: as §1
Experiment [2] relates to Sclerotinia sclerotiorum. As to the kind of experiment: Antifungal activity against Sclerotinia sclerotiorum assessed as growth inhibition at 28 degC. Particulars: read-out: ED50 (the source's name). Type of experiment: functional. In outline:
as §1

Experiment [3] relates to Macrophomina phaseolina. As to the kind of experiment: Antifungal activity against Macrophomina phaseolina assessed as growth inhibition at 28 degC. Type of experiment: functional. Particulars: read-out: ED50 (the source's name). The gist of the method:
as §1

In experiment [4] the test system is Sclerotinia sclerotiorum. Put plainly: Antifungal activity against Sclerotinia sclerotiorum infected pea plants assessed as healthy plants at 1 % aqueous emulsion measured on day 7. Type of experiment: functional. In outline:
(§2)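 Greenhouse pea assay: S. sclerotiorum inoculum grown in potato dextrose broth, homogenized and mixed into autoclaved, sieved composted soil, then incubated 5-7 days at ~25 °C. Formulated compound is applied as 1 or 5% aqueous emulsion at 5.0 mL per 150 cm3 soil and held 7 days in sealed bags. Symptoms (water-soaked spots) and symptomless plants are scored 7, 14 and 21 days after transplanting, 20 plants per treatment.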

In experiment [5] the test system is Sclerotinia sclerotiorum. As to the kind of experiment: Antifungal activity against Sclerotinia sclerotiorum infected pea plants assessed as healthy plants at 5 % aqueous emulsion measured on day 21. Type of experiment: functional. The gist of the method:
as §2

Experiment [6] has as its system Sclerotinia sclerotiorum. Put plainly: Antifungal activity against Sclerotinia sclerotiorum infected pea plants assessed as prevention of water soaked spots at 5 % aqueous emulsion measured on day 21. Type of experiment: functional, organism-based. The gist of the method:
as §2

Experiment [7] concerns Sclerotinia sclerotiorum. As to the kind of experiment: Antifungal activity against Sclerotinia sclerotiorum infected pea plants assessed as healthy plants at 1 % aqueous emulsion measured on day 21. Type of experiment: functional. The gist of the method: as §2
Experiment [8] relates to Sclerotinia sclerotiorum. Put plainly: Antifungal activity against Sclerotinia sclerotiorum infected pea plants assessed as healthy plants at 0.364 mL of ai/150cm'3 measured after 14 days. Type of experiment: functional. The gist of the method: (§3)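 S. sclerotiorum inoculum was grown in potato dextrose broth at 27 °C for 7 days, then in water at 20 °C for 3-4 weeks, then homogenized, filtered and sonicated. It was mixed into sieved, autoclaved compost soil and held about 25 °C for 5-7 days. Fungicide was incorporated and soil was bagged 7 days. Pea was transplanted. Symptomless plants were scored at 7, 14 and 21 days (20 plants/treatment, six trials), arcsine-square-root transformed, repeated-measures ANOVA.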

Experiment [9] deals with Sclerotinia sclerotiorum. Put plainly: Antifungal activity against Sclerotinia sclerotiorum infected pea plants assessed as healthy plants at 0.364 mL of ai/150cm'3 measured after 21 days. Type of experiment: functional. The gist of the method:
as §3

The structures appear in SMILES notation. Converted amounts (≈) assume the structure as drawn. The source made the active and inactive calls. The rule behind the calls is not given here. Bounds are passed on as bounds.

As to `CCCCCCCO/N=C(C)\C=C\C1C(C)=CCCC1(C)C` (configuration not stated), the EC50 with Athelia rolfsii worked out at 956 mg/L (≈ 3130 µM); in the experiment on Macrophomina phaseolina [1] it was 566 mg/L (≈ 1850 µM); in the experiment on Sclerotinia sclerotiorum [2], 419 mg/L (≈ 1370 µM); in the experiment with Macrophomina phaseolina [3] it was 1090 mg/L (≈ 3570 µM).
On the same counts, the results for `CCCCCCO/N=C(C)/C=C/C1C(C)=CCCC1(C)C` (configuration not stated) are 573 mg/L (≈ 1970 µM), 895 mg/L (≈ 3070 µM), 428 mg/L (≈ 1470 µM) and 751 mg/L (≈ 2580 µM).
On the same counts, the results for `CCCCCCCCCCO/N=C(C)/C=C/C1C(C)=CCCC1(C)C` (configuration not stated) are 842 mg/L (≈ 2420 µM), 1940 mg/L (≈ 5590 µM), 681 mg/L (≈ 1960 µM) and 957 mg/L (≈ 2750 µM).
For `CC1=CCCC(C)(C)C1/C=C/C(C)=N\OCCC(C)C` (configuration not stated), the EC50 in the experiment with Athelia rolfsii stood at 367 mg/L (≈ 1320 µM); in the experiment with Macrophomina phaseolina [1] it was 125 mg/L (≈ 452 µM); with Sclerotinia sclerotiorum [2], 375 mg/L (≈ 1350 µM); in the experiment on Macrophomina phaseolina [3], 625 mg/L (≈ 2250 µM).
On to `CCCO/N=C(C)\C=C\C1C(C)=CCCC1(C)C` (configuration not stated), for which the EC50 in the experiment on Athelia rolfsii stood at 132 mg/L (≈ 530 µM); with Macrophomina phaseolina [1], 157 mg/L (≈ 629 µM); with Sclerotinia sclerotiorum [2] it was 220 mg/L (≈ 881 µM); in the experiment with Macrophomina phaseolina [3], 236 mg/L (≈ 945 µM).
On the same counts, the results for `CCCCCCCO/N=C(C)/C=C/C1C(C)=CCCC1(C)C` (configuration not stated) are 975 mg/L (≈ 3190 µM), 919 mg/L (≈ 3010 µM), 392 mg/L (≈ 1280 µM) and 717 mg/L (≈ 2350 µM).
Consider `CCO/N=C(C)/C=C/C1C(C)=CCCC1(C)C` (configuration not stated), for which the EC50 with Athelia rolfsii was found to be 410 mg/L (≈ 1740 µM); in the experiment with Macrophomina phaseolina [1], 393 mg/L (≈ 1670 µM); in the experiment on Sclerotinia sclerotiorum [2] it was 295 mg/L (≈ 1250 µM); in the experiment with Macrophomina phaseolina [3], 732 mg/L (≈ 3110 µM).
On the same counts, the results for `CCCCCCCCO/N=C(C)/C=C/C1C(C)=CCCC1(C)C` (configuration not stated) are 1040 mg/L (≈ 3250 µM), 1090 mg/L (≈ 3430 µM), 837 mg/L (≈ 2620 µM) and 824 mg/L (≈ 2580 µM).
With `CCCCCO/N=C(C)\C=C\C1C(C)=CCCC1(C)C` (configuration not stated), the EC50 in the experiment on Athelia rolfsii was determined as 41.6 mg/L (≈ 150 µM); in the experiment on Macrophomina phaseolina [1] it was 57.6 mg/L (≈ 207 µM); with Sclerotinia sclerotiorum [2], 21.4 mg/L (≈ 77.1 µM); with Macrophomina phaseolina [3], 31.1 mg/L (≈ 112 µM). The Activity is on record as 65% with Sclerotinia sclerotiorum [4], greater than 90% with Sclerotinia sclerotiorum [5] and 40% in the experiment on Sclerotinia sclerotiorum [7]. In the experiment with Sclerotinia sclerotiorum [6], the outcome was Active.
`CCCCCO/N=C(C)/C=C/C1C(C)=CCCC1(C)C` (configuration not stated): the EC50 in the experiment with Athelia rolfsii was found to be 43.6 mg/L (≈ 157 µM); with Macrophomina phaseolina [1], 39.2 mg/L (≈ 141 µM); in the experiment with Sclerotinia sclerotiorum [2] it was 32.7 mg/L (≈ 118 µM); in the experiment on Macrophomina phaseolina [3] it was 94.8 mg/L (≈ 342 µM).
On the same counts, the results for `CC1=CCCC(C)(C)C1/C=C/C(C)=N\OC(C)C` (configuration not stated) are 129 mg/L (≈ 517 µM), 116 mg/L (≈ 467 µM), 190 mg/L (≈ 764 µM) and 198 mg/L (≈ 794 µM).
On the same counts, the results for `CCCCCCCCO/N=C(C)\C=C\C1C(C)=CCCC1(C)C` (configuration not stated) are 1360 mg/L (≈ 4250 µM), 1610 mg/L (≈ 5050 µM), 584 mg/L (≈ 1830 µM) and 1110 mg/L (≈ 3470 µM).
On the same counts, the results for `CCCCCCCCCCO/N=C(C)\C=C\C1C(C)=CCCC1(C)C` (configuration not stated) are 1110 mg/L (≈ 3190 µM), 2060 mg/L (≈ 5920 µM), 477 mg/L (≈ 1370 µM) and 1760 mg/L (≈ 5060 µM).
On to `CC1=CCCC(C)(C)C1/C=C/C(C)=N/OCCC(C)C` (configuration not stated), for which the EC50 with Athelia rolfsii was 257 mg/L (≈ 927 µM); in the experiment with Macrophomina phaseolina [1], 723 mg/L (≈ 2600 µM); in the experiment with Sclerotinia sclerotiorum [2], 273 mg/L (≈ 986 µM); in the experiment with Macrophomina phaseolina [3], 666 mg/L (≈ 2400 µM).
For `CO/N=C(C)\C=C\C1C(C)=CCCC1(C)C` (configuration not stated), the EC50 in the experiment on Athelia rolfsii was determined as 259 mg/L (≈ 1170 µM); in the experiment on Macrophomina phaseolina [1], 413 mg/L (≈ 1870 µM); with Sclerotinia sclerotiorum [2], 517 mg/L (≈ 2340 µM); with Macrophomina phaseolina [3], 311 mg/L (≈ 1400 µM).
`CO/N=C(C)/C=C/C1C(C)=CCCC1(C)C` (configuration not stated): the EC50 with Athelia rolfsii is 238 mg/L (≈ 1070 µM); in the experiment with Macrophomina phaseolina [1], 388 mg/L (≈ 1750 µM); in the experiment with Sclerotinia sclerotiorum [2], 442 mg/L (≈ 2000 µM); in the experiment on Macrophomina phaseolina [3], 307 mg/L (≈ 1380 µM).
Take `CCCCO/N=C(C)\C=C\C1C(C)=CCCC1(C)C` (configuration not stated): the EC50 turned out to be 88.9 mg/L (≈ 337 µM) with Athelia rolfsii, 114 mg/L (≈ 431 µM) in the experiment on Macrophomina phaseolina [1], 164 mg/L (≈ 621 µM) with Sclerotinia sclerotiorum [2] and 174 mg/L (≈ 660 µM) with Macrophomina phaseolina [3].
On the same counts, the results for `CCCO/N=C(C)/C=C/C1C(C)=CCCC1(C)C` (configuration not stated) are 101 mg/L (≈ 406 µM), 32.4 mg/L (≈ 130 µM), 257 mg/L (≈ 1030 µM) and 181 mg/L (≈ 727 µM).
On the same counts, the results for `CCO/N=C(C)\C=C\C1C(C)=CCCC1(C)C` (configuration not stated) are 415 mg/L (≈ 1760 µM), 246 mg/L (≈ 1050 µM), 261 mg/L (≈ 1110 µM) and 394 mg/L (≈ 1670 µM).
As for `CC1=CCCC(C)(C)C1/C=C/C(C)=N/OC(C)C` (configuration not stated), the EC50 came to 35.5 mg/L (≈ 142 µM) in the experiment on Athelia rolfsii, 56.6 mg/L (≈ 227 µM) in the experiment with Macrophomina phaseolina [1], 182 mg/L (≈ 729 µM) in the experiment on Sclerotinia sclerotiorum [2] and 126 mg/L (≈ 505 µM) in the experiment with Macrophomina phaseolina [3].
In the case of `CC1=CCCC(C)(C)C1/C=C/C(C)=N\OCC(C)C` (configuration not stated), the EC50 in the experiment with Athelia rolfsii was 47.6 mg/L (≈ 181 µM); with Macrophomina phaseolina [1] it was 58.7 mg/L (≈ 223 µM); in the experiment with Sclerotinia sclerotiorum [2], 79 mg/L (≈ 300 µM); in the experiment on Macrophomina phaseolina [3], 101 mg/L (≈ 383 µM).
On to `COC(=O)Nc1nc2ccccc2[nH]1` [CARBENDAZIM], for which the Activity with Sclerotinia sclerotiorum [8] was 80%; in the experiment on Sclerotinia sclerotiorum [9], 75%.
With `CCCCO/N=C(C)/C=C/C1C(C)=CCCC1(C)C` (configuration not stated), the EC50 in the experiment with Athelia rolfsii stood at 113 mg/L (≈ 430 µM); with Macrophomina phaseolina [1] it was 67.9 mg/L (≈ 258 µM); in the experiment on Sclerotinia sclerotiorum [2], 107 mg/L (≈ 408 µM); in the experiment on Macrophomina phaseolina [3] it was 101 mg/L (≈ 382 µM).
Turning to `CCCCCCO/N=C(C)\C=C\C1C(C)=CCCC1(C)C` (configuration not stated), the EC50 with Athelia rolfsii amounted to 912 mg/L (≈ 3130 µM); in the experiment with Macrophomina phaseolina [1], 327 mg/L (≈ 1120 µM); with Sclerotinia sclerotiorum [2], 244 mg/L (≈ 837 µM); with Macrophomina phaseolina [3], 963 mg/L (≈ 3300 µM).
On the same counts, the results for `CC1=CCCC(C)(C)C1/C=C/C(C)=N/OCC(C)C` (configuration not stated) are 45.2 mg/L (≈ 172 µM), 50.6 mg/L (≈ 192 µM), 94.1 mg/L (≈ 357 µM) and 103 mg/L (≈ 391 µM).
